Reference: ChEMBL document CHEMBL2163312, “Virtual screening identifies novel sulfonamide inhibitors of ecto-5'-nucleotidase” (J Med Chem, 2012)
pIC50: −log10 of the molar value.

Target: T1, 5'-nucleotidase (Rattus norvegicus, UniProt P21588)
T1 sequence (P21588 whole entry): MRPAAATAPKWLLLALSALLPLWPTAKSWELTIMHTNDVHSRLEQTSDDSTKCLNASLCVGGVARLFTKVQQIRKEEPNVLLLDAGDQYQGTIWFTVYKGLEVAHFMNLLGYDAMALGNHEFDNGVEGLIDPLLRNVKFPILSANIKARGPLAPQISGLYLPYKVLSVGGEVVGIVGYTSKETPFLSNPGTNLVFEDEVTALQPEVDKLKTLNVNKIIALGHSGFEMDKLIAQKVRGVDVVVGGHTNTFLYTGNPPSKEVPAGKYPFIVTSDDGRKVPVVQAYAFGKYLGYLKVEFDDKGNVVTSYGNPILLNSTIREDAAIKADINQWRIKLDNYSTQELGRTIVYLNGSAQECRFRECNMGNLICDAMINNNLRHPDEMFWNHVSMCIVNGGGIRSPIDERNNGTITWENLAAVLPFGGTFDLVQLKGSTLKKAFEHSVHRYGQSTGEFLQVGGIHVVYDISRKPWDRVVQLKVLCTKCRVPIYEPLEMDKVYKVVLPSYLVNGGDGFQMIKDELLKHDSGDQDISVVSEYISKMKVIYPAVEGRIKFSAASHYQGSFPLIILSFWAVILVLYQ
Test: Inhibition of rat recombinant ecto-5'-nucleotidase using [3H]AMP substrate
Method in brief: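 Purified recombinant rat enzyme in a radioactive assay with [3H]AMP as substrate at 5 μM (near Km). Compounds were screened first at 100 and 10 μM. Full concentration–response curves were run for potent compounds to obtain IC50. Inhibition mechanism: 10 substrate concentrations at three inhibitor concentrations, with velocity normalized to Vmax without inhibitor.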

| Structure (SMILES) | pIC50 |
| --- | --- |
| CCOc1ccc(C(=O)NC(=S)Nc2ccc(S(N)(=O)=O)cc2)cc1Cl | 4.33 |
| NS(=O)(=O)c1cc(Cl)c(NC(=O)c2c(O)[nH]c3ccccc3c2=O)c(Cl)c1 | 4.81 |
| Cc1oc(-c2ccc(Cl)cc2)cc1C(=O)Nc1ccc(S(N)(=O)=O)cc1 | 4.35 |
| Cc1c(NC(=O)c2ccc3c(c2)NC(=O)CO3)c(=O)n(-c2ccccc2)n1C | 4.29 |
| O=C(NC(=S)Nc1ccc(S(=O)(=O)c2ccc(NC(=S)NC(=O)c3ccccc3)cc2)cc1)c1ccccc1 | 5.15 |

Now from value to compound:

| pIC50 | Structure (SMILES) |
| --- | --- |
| 4.13 | NS(=O)(=O)c1ccc(NC(=O)c2cc3cc(Cl)cc(Cl)c3oc2=O)cc1 |
| 4.78 | COc1cccc2cc(C(=O)Nc3ccc(S(N)(=O)=O)cc3)c(=O)oc12 |
| 5.40 | NS(=O)(=O)c1ccc(N/N=C/c2cccc(Oc3ccccc3)c2)c([N+](=O)[O-])c1 |
| 5.18 | NS(=O)(=O)c1ccc(N/N=C/c2c(O)ccc3ccccc23)c([N+](=O)[O-])c1 |
| 5.10 | NS(=O)(=O)c1ccc(N/N=C/c2ccc(O)cc2)c([N+](=O)[O-])c1 |
| 5.02 | NS(=O)(=O)c1ccc(N/N=C/c2ccccc2O)c([N+](=O)[O-])c1 |
| 4.74 | NS(=O)(=O)c1ccc(N/N=C/c2cccc(O)c2)c([N+](=O)[O-])c1 |
